Assays:
Jurkat cells = assay: 3' poly; format: cell-based, Human; details: 8 h
Method in brief: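 Poly(A) 3'-end libraries were sequenced. Metagene profiles of normalised reads span gene bodies ±2 kb, with sense and antisense reads shown separately. Differential expression used 3' UTR-associated poly(A)-site counts summed per gene. Intronic versus 3' UTR poly(A) usage was compared by odds ratio for transcripts with TPM > 1.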

[1] = system: wild-type T-ALL cell lines (Jurkat and MOLT4); assay: 3-day growth rate inhibition; format: cell-based, Human; details: GR assay, 72 h
Method in brief: (§1)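 Cells were kept in RPMI 1640 with 10% FBS at 37 °C and 5% CO2, then plated at 6×10^3 cells/well for 24 h. Time 0 was read, then cells were dosed 10 nM–10 μM for 72 h. Viable cells were read by CellTiter-Glo luminescence. GR values, GR50 and GRmax were calculated from time-0 and 72-h data, with growth relative to DMSO. Mean ± s.d., n=3 biologically independent samples, representative of 2 experiments.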

Cyclin K = assay: Immunoblot of Cyclin K protein level in Jurkat cells; format: cell-based, Human; details: 6 h
[2] = system: CRBN−/− cells (Jurkat and MOLT4); assay: 3-day growth rate inhibition; format: cell-based, Human; details: 72 h
Method in brief: as §1

CDK13 = CDK13 (Homo sapiens, UniProt Q14004); assay: Immunoblot of CDK13 protein level in Jurkat cells; format: cell-based; details: 6 h, indicated concentrations
Method in brief: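 Jurkat cells were treated 6 h with DMSO or CDK12 degraders at the indicated concentrations in a preliminary screen. Lysis was in NP40 buffer with protease and phosphatase inhibitors plus 1 mM PMSF. Immunoblots for CDK12, CDK13 and β-actin were imaged on an infrared scanner.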

CDK9 = CDK9 (Homo sapiens, UniProt P50750+Q96SW2); assay: Immunoblot of CDK9 in parental and resistant cells; format: cell-based; details: parental and resistant Jurkat and MOLT4 cells, 250 nM, 8 h
Method in brief: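 Parental and resistant Jurkat and MOLT4 cells were treated 8 h with DMSO, CDK12 degraders or a CDK9 degrader (250 nM). Lysis was in NP40 buffer with protease and phosphatase inhibitors plus 1 mM PMSF. Immunoblots for CDK12 and CDK9, with GAPDH loading control, were imaged on an infrared scanner. Representative of n=2 independent experiments.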

CDK12 I733V/Cyclin K = CDK12 I733V/Cyclin K (Homo sapiens, UniProt Q9NYV4, I733V); assay: 32P-labeled ATP mutated CDK12 kinase assay; format: biochemical; details: recombinant I733V CDK12 vs wild type
Method in brief: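 GST-CDK12 (714–1063) I733V (site-directed mutagenesis) and GST-cyclin K (1–267) were co-expressed with yeast CAK in Sf9 cells for 72 h. Purification was by GST affinity, TEV tag cleavage and size exclusion. The 0.2 μM complex was preincubated with varying compound concentrations for 5 min at 30 °C. Substrate and 0.2 mM [γ-32P]-ATP were added for 15 min at 30 °C. The reaction was stopped with 50 mM EDTA, spotted onto nitrocellulose, washed in phosphoric acid and scintillation-counted.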

Jurkat and MOLT4 cells = assay: Cell cycle analysis by FACS; format: cell-based, Human; details: 24 h, BSJ-4-116 50 nM, BSJ-4-116NC 100 nM
Method in brief: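 Jurkat or MOLT4 cells (0.5×10^6) were treated 24 h. They were fixed in ice-cold 70% ethanol at −20 °C, treated with RNase A (0.5 mg/ml), stained with propidium iodide (50 µg/ml) and analysed by flow cytometry. […] is given as mean ± s.d. of n=2 biologically independent samples, representative of 2 experiments.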

CDK13, sequence (Q14004 whole entry): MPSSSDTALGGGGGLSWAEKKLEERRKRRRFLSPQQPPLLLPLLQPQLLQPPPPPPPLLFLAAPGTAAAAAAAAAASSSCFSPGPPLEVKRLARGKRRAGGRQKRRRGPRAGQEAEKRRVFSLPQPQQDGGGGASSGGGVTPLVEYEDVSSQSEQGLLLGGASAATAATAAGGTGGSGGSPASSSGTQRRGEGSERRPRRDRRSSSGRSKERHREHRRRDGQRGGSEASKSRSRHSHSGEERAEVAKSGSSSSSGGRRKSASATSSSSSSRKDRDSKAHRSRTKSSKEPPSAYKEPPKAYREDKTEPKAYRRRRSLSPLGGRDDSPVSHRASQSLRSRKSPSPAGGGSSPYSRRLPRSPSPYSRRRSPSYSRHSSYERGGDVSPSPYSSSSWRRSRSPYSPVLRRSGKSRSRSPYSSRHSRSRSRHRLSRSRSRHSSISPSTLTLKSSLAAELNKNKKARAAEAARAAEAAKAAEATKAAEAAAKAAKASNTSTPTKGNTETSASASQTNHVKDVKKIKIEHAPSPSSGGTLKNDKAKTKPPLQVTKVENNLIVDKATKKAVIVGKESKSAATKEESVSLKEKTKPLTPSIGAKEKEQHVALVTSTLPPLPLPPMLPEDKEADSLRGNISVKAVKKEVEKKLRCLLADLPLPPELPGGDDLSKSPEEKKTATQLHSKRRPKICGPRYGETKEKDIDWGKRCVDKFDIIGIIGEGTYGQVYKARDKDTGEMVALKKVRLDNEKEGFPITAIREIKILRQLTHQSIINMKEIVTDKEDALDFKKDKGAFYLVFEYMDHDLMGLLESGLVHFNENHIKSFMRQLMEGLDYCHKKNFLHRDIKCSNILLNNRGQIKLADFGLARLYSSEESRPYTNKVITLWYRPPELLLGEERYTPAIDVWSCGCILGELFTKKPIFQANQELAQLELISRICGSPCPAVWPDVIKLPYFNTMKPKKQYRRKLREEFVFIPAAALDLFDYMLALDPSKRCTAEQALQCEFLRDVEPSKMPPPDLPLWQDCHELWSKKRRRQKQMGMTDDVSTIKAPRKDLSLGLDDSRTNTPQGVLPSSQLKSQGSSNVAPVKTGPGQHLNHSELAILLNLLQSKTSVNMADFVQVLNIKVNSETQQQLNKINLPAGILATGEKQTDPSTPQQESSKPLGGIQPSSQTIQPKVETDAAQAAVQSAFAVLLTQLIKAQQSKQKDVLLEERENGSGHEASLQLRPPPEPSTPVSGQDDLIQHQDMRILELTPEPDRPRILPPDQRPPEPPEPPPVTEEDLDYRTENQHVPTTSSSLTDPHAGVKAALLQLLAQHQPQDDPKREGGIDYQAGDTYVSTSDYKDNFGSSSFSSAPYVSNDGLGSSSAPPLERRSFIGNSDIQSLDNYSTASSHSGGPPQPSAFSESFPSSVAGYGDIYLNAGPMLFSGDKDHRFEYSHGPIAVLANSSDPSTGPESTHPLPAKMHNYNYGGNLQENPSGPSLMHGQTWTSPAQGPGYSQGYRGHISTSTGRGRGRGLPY
CDK13, sequence (O75909 whole entry partner): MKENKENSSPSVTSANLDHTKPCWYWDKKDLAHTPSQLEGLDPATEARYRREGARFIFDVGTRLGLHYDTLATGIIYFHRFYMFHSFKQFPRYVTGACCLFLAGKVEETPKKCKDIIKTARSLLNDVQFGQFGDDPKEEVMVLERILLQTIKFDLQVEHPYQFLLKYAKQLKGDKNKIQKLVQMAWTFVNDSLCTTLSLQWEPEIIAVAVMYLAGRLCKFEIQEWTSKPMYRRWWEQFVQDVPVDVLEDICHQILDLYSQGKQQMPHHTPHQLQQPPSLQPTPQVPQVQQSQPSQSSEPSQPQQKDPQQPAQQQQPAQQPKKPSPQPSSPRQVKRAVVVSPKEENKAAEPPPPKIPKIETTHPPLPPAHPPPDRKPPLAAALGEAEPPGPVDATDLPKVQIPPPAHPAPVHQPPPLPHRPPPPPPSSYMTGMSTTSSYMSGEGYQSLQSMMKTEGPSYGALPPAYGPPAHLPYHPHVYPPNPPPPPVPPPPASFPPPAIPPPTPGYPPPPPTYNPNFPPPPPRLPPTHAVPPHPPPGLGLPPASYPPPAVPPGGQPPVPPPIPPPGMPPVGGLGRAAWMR
CDK12 I733V/Cyclin K, sequence (Q9NYV4 714-1063 I733V): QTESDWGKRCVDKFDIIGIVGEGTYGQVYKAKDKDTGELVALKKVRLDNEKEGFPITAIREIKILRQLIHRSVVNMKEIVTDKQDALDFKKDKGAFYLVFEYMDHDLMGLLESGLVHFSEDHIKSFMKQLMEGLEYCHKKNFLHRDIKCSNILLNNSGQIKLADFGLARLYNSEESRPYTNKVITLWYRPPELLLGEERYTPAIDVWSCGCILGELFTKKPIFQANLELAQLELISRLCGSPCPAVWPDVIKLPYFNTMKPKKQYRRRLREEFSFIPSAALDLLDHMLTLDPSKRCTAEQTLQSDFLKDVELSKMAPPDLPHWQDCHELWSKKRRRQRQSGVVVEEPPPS
CDK12 I733V/Cyclin K, sequence (O75909 1-267 partner limits assumed): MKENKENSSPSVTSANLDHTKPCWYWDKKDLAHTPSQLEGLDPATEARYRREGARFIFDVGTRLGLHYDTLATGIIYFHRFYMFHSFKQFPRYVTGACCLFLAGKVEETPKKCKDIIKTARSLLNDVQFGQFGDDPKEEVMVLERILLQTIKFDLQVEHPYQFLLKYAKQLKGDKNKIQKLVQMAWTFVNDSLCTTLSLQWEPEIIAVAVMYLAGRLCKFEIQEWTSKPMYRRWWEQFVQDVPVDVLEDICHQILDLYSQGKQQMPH

| sensitivity of resistant cells to CDK9 degrader (CDK9) | effect of I733V on binding affinity in in vitro kinase assay (CDK12 I733V/Cyclin K) | Compound | genes differentially expressed vs DMSO control cells (Jurkat cells; 50 nM) | fold less potent than BSJ-4-116 [1] | Cyclin K protein level (Cyclin K) | sensitivity of CRBN−/− cells in GR assay [2] | CDK13 protein level (CDK13) | annotated terminal or 3' poly(A) sites (metagene analysis) (Jurkat cells) | downregulated transcripts (Jurkat cells; BSJ-4-116 50 nM, THZ531 250 nM, FDR <= 0.01) | cell cycle distribution (Jurkat and MOLT4 cells) |
| --- | --- | --- | --- | --- | --- | --- | --- | --- | --- | --- |
| – | – | CC(C)S(=O)(=O)c1ccccc1Nc1nc(N[C@@H]2CCCN(CCCCCCCNC(=O)COc3cccc4c3C(=O)N(C3CCC(=O)N(C)C3=O)C4=O)C2)ncc1Cl (stereo partly shown) [BSJ-4-116NC] | 1 gene | 10 fold | no effect | responding similarly | no effect | – | – | – |
| remained equally sensitive | – | CC(C)(C)c1cnc(CSc2cnc(NC(=O)C3CCN(CC(=O)NCCOCCOCCOCCNc4cccc5c4C(=O)N(C4CCC(=O)NC4=O)C5=O)CC3)s2)o1 (stereo not shown) [THAL-SNS-032] | – | – | – | – | – | – | – | – |
| – | loss of binding affinity | CN(C)C/C=C/C(=O)Nc1ccc(C(=O)N2CCC[C@@H](Nc3ncc(Cl)c(-c4c[nH]c5ccccc45)n3)C2)cc1 [THZ531] | – | – | no effect | responding similarly | no effect | significant loss | 7050 | accumulation of G2/M cells |

From paper PMC8590456 (Nature chemical biology, 2021)
